Diaph inh CS = diaphorase inhibition or chemical oxidation counter-screen; actives 0.69% (n = 190,000); inhibition, % at 20 µM; diaphorase resazurin-to-resorufin fluorescence, NADH, 16 min; bacterial (C. kluyveri) enzyme, not human;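 active = primary screen inhibition at 20 µM above a set limit, cut at about 50% in these data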
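Assay system – diaphorase enzyme from Clostridium kluyveri · Amount – diaphorase 0.14 U/mL (working solution) · Times – reaction incubation of 16 min at room temperature · Controls – No-NADH positive control and DMSO neutral control · Signal – resorufin fluorescence 544/590 nm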
HKDC1 inh = inhibitors of human hexokinase HKDC1; actives 0.16% (n = 340,000); recombinant HKDC1, G6PDH/diaphorase resazurin coupled fluorescence; Q2TB90; AID 493160; inhibition, % at 20 µM;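 active = inhibition above about 35% when tested at 20 µM, limit read from the data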
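System: Recombinant HKDC1 hexokinase | Amount: HKDC1 at 5 µg/mL | Reagent: Glucose with 1 mM ATP | Doses: Single 20 µM dose | Incubation: Reaction time 90 min, room temperature, protected from light | Signal: Coupled resazurin fluorescence, excitation 525 nm, emission 613 nm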
PfGluPho inh = PfG6PD (Plasmodium falciparum) enzyme inhibition | AID 504690 | PfGluPho enzyme, NADPH resazurin-diaphorase fluorescence | actives 0.78% (n = 350,000) | inhibition, % at 20 µM;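 active = inhibition reaching at least a set limit at 20 µM in the primary screen, cut at about 59% in these data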
G6PDH CS = counter-screen for G6PDH assay hits: L. mesenteroides G6PDH inhibition; Purified L. mesenteroides G6PDH, diaphorase/resazurin coupled fluorescence, 45 min; inhibition, % at 5 µM; actives 0.12% (n = 200,000); AID 1020; in the data active = inhibition above about 50%
PfG6PD confirm = confirmation of Plasmodium falciparum G6PD inhibitors. shares compounds with PfGluPho inh. recombinant PfGluPho, NADPH-diaphorase-resazurin fluorescence. inhibition, % at 20 µM. actives 34% (n = 2,400);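 active = inhibition of at least 50% at 20 µM in any single replicate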
Diaph ctr 10uM = counter-screen for P. falciparum G6PD inhibitors: diaphorase inhibitors, oxidizers | shares compounds with PfGluPho inh | diaphorase-coupled resazurin reduction, fluorescence, NADPH 10 uM | inhibition, % at 20 µM | actives 39% (n = 820) | AID 504862;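 active = average inhibition reaching 50% or more with the compound at 20 µM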;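 also: resorufin red fluorescence formed as diaphorase reduces resazurin using NADPH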
Diaph ctr 30uM = counter-screen for P. falciparum G6PD inhibitors: diaphorase inhibitors, oxidizers; actives 29% (n = 820); inhibition, % at 20 µM; Diaphorase/resazurin coupled assay, resorufin fluorescence, 30 uM NADPH; shares compounds with PfGluPho inh;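 active = inhibition averaging 50% or more, tested at 20 µM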
Of the large screens only hits and unclear results are named; the others gave an inactive call (follow-up assays come after a bar, where shown). This is a sample that favours compounds with a hit; in the whole collection about 1.2% have one here.

COC(=O)c1sc(=S)n(-c2cc(F)ccc2F)c1N	PfGluPho inh 59.5 | PfG6PD confirm inactive
COc1ccc(CN(CC(O)COc2cccc3[nH]cc(C)c23)C(C)(C)C)cc1 (centres undefined)	none (no result: Diaph inh CS, G6PDH CS)
Cc1snc(SCC(=O)c2ccc(F)cc2)c1C#N	none
COCCn1c(SCC(=O)NCC2CCCO2)nc2c([nH]c3ccccc32)c1=O (centres undefined)	none (no result: Diaph inh CS, G6PDH CS)
Cc1ccccc1-c1cc(C(=O)NCc2ccc3c(c2)OCO3)n(CC2CC(c3cccnc3)=NO2)n1 (centres undefined)	none (no result: Diaph inh CS, G6PDH CS)
COc1ccccc1C(CNC(=O)C1CCN(C(=O)Nc2ccccc2)CC1)N1CCCC1 (centres undefined)	none (no result: Diaph inh CS, G6PDH CS)
COc1ccc(C(=O)NCC2(c3ccc(OC)c(OC)c3)CCCC2)cc1OC	none (no result: Diaph inh CS, HKDC1 inh, G6PDH CS)
CCCCCn1c(-c2ccco2)nc2nc3ccccc3nc21	PfGluPho inh 64 | PfG6PD confirm inactive
CC1(C)Cc2c(sc3nc4n(-c5ccccc5)c(=O)c(CCC(=O)O)nn4c(=O)c23)CO1	PfGluPho inh 104 (no result: Diaph inh CS, G6PDH CS) | PfG6PD confirm 91 | Diaph ctr 10uM inactive | Diaph ctr 30uM inactive
Fc1ccc(C[n+]2csc3ccccc32)cc1	PfGluPho inh 63.8 | PfG6PD confirm inactive
Cn1c(=O)[nH]c(=O)c2c1nc(SCC(=O)O)n2CCc1ccccc1	PfGluPho inh 63 | PfG6PD confirm inactive
COc1ccc(-n2ncc3c2CC(C)(C)CC3NC(=O)C2=CC(=O)CC(C)(C)O2)cc1 (centres undefined)	none (no result: Diaph inh CS, G6PDH CS)
NC(=O)CSc1nnc(-c2ccccc2Br)n1-c1cccc(C(F)(F)F)c1	PfGluPho inh 69 | PfG6PD confirm 59 | Diaph ctr 10uM 59 | Diaph ctr 30uM 55
CC(=O)Nc1ccc(S(=O)(=O)/N=C2\C(=O)c3ccccc3C([O-])=C2n2cc[n+](-c3ccccn3)c2)cc1	PfGluPho inh 69 (no result: Diaph inh CS, G6PDH CS) | PfG6PD confirm 56 | Diaph ctr 10uM inactive | Diaph ctr 30uM inactive
NC(=O)c1ccc(N2CCN(c3ccc(O)cc3)CC2)c([N+](=O)[O-])c1	PfGluPho inh 66.0 | PfG6PD confirm inactive
CN(C)S(=O)(=O)c1cccc(CNCC2COc3ccccc3O2)c1 (centres undefined)	none (no result: Diaph inh CS, G6PDH CS)
COC(=O)c1[nH]c2ccc(C)cc2c1NS(=O)(=O)c1ccc(F)c(C)c1	PfGluPho inh 68 | PfG6PD confirm inactive
S=c1[nH]nc(-c2cc(-c3ccccc3)n[nH]2)n1/N=C/C=C/c1ccco1	none (no result: Diaph inh CS, G6PDH CS)
O=S(=O)(c1ccccc1)N1CCN=C1SCc1c(F)cccc1Cl	PfGluPho inh 106 (no result: Diaph inh CS, G6PDH CS) | PfG6PD confirm inactive
Cn1c(=O)c(=O)n(C)c2cc([N+](=O)[O-])c([N+](=O)[O-])cc21	none
CC(=O)c1ccc(N2CCN(c3ccc(C(N)=O)cc3[N+](=O)[O-])CC2)cc1	none
CCOC(=O)C1=C(C)N(C)C(=O)NC1c1cc2c(cc1[N+](=O)[O-])OCO2 (centres undefined)	Diaph inh CS 67, PfGluPho inh 71 | PfG6PD confirm inactive
O=C1C=C(Nc2ccccc2)C(=O)c2ccccc21	none
CCC1(CC)Cc2ccccc2C(N)=C1C#N	PfGluPho inh 60.8 | PfG6PD confirm 49.0 | Diaph ctr 10uM 50.4 | Diaph ctr 30uM inactive
CCc1nn2c(=O)cc(COc3ccc(/C=C4\C(=N)N5N=C(CC(C)C)SC5=NC4=O)cc3)nc2s1	none (no result: Diaph inh CS, G6PDH CS)
CCN1CCc2c(sc(N)c2C#N)C1	none
C[C@@H]1CN([C@@H](C)CO)C(=O)CCCn2cc(nn2)CO[C@H]1CN(C)S(=O)(=O)c1ccc2c(c1)OCCCO2	none (no result: Diaph inh CS, HKDC1 inh, G6PDH CS)
CC(C)NCC(O)c1ccc(O)c(O)c1 (centres undefined)	none (no result: Diaph inh CS, G6PDH CS)
COc1ccccc1-c1oc2ccccc2c1-c1ccc2cc[nH]c2c1	PfGluPho inh 63.3 (no result: Diaph inh CS, G6PDH CS) | PfG6PD confirm inactive
C[C@H](CO)N1C[C@H](C)[C@H](CN(C)C(=O)c2ccc3ccn(C)c3c2)OCc2cnnn2CCCC1=O	none (no result: Diaph inh CS, HKDC1 inh, G6PDH CS)
NC(=O)c1ncn([C@@H]2O[C@H](CNCc3ccc(-c4cc(C(F)(F)F)ccc4Cl)o3)[C@@H](O)[C@H]2O)n1	none (no result: Diaph inh CS, G6PDH CS)
COc1ccc2c(c1)c(C(=O)N/N=C/c1cccc(Br)c1)c(C)n2C	PfGluPho inh 115 (no result: Diaph inh CS, G6PDH CS) | PfG6PD confirm 87 | Diaph ctr 10uM 88 | Diaph ctr 30uM 65
Cc1cccc(-c2nc3c(c(=O)c4ccccc4n3C)c(=O)n2-c2ccccc2)c1	none (no result: Diaph inh CS, G6PDH CS)
CCOC(=O)c1ccc(S(=O)(=O)Nc2cc(C(=O)O)ccc2Cl)cc1	none | PfG6PD confirm inactive
